# Test system: HEK-293T
# Assay: Multiplex assay against HEK293T
# Type: toxicity, cell-based
# Conditions: human
# How it was run: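 Compound was added to live cells that had been stained at seeding with Hoechst33342, BioTracker Green Microtubule Cytoskeleton Dye, MitoTracker Red and Annexin V Alexa Fluor 680, and imaging followed on a CQ1 microscope at 37°C and 5% CO2. CellPathfinder machine-learning gating divided cells into Hoechst high-intensity objects or normal cells, normal cells into healthy, pyknosed or fragmented nuclei, and pyknosed cells into mitotic or apoptotic. Tubulin, mitochondrial-mass and membrane-permeability phenotypes are per cents of healthy-nucleus cells.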
# [1] = 12 h, 1 µM, compound concentration 1 uM, replicate 1
# [2] = 12 h, 1 µM, compound concentration 1 uM, replicate 2
# [3] = 12 h, 10 µM, compound concentration 10 uM, replicate 1
# [4] = 12 h, 10 µM, compound concentration 10 uM, replicate 2
# [5] = 24 h, 1 µM, compound concentration 1 uM, replicate 1
# [6] = 24 h, 1 µM, compound concentration 1 uM, replicate 2
# [7] = 24 h, 10 µM, compound concentration 10 uM, replicate 1
# [8] = 24 h, 10 µM, compound concentration 10 uM, replicate 2
# [9] = 48 h, 1 µM, compound concentration 1 uM, replicate 1
# [10] = 48 h, 1 µM, compound concentration 1 uM, replicate 2
# [11] = 48 h, 10 µM, compound concentration 10 uM, replicate 1
# [12] = 48 h, 10 µM, compound concentration 10 uM, replicate 2
compound,measurement,setting,value
c1cc(OCCCN2CCCCC2)ccc1CN1CCCCC1 [JNJ-5207852],Population Apoptotic (%),[1],36%
same,Population Fragmented Nuclei (%),[1],6%
same,Population Healthy Nuclei (%),[1],84%
same,Population Hoechst High Intensity Objects (%),[1],5%
same,Population Membrane Permeable-Phenotype (%),[1],0%
same,Population Mitochondria Different-Phenotype (%),[1],36%
same,Population Mitotic Cells (%),[1],63%
same,Population Normal (%),[1],94%
same,Population Pyknosed Nuclei (%),[1],8%
same,Population Tubulin-Different-Phenotype (%),[1],21%
same,Total Cell Count,[1],577
same,Population Apoptotic (%),[2],47%
same,Population Fragmented Nuclei (%),[2],10%
same,Population Healthy Nuclei (%),[2],75%
same,Population Mitochondria Different-Phenotype (%),[2],53%
same,Population Mitotic Cells (%),[2],52%
same,Population Pyknosed Nuclei (%),[2],13%
same,Population Tubulin-Different-Phenotype (%),[2],17%
same,Total Cell Count,[2],310
same,Population Apoptotic (%),[3],40%
same,Population Fragmented Nuclei (%),[3],7%
same,Population Healthy Nuclei (%),[3],75%
same,Population Hoechst High Intensity Objects (%),[3],7%
same,Population Membrane Permeable-Phenotype (%),[3],0%
same,Population Mitochondria Different-Phenotype (%),[3],63%
same,Population Mitotic Cells (%),[3],59%
same,Population Normal (%),[3],92%
same,Population Pyknosed Nuclei (%),[3],17%
same,Population Tubulin-Different-Phenotype (%),[3],52%
same,Total Cell Count,[3],328
same,Population Apoptotic (%),[4],66%
same,Population Healthy Nuclei (%),[4],67%
same,Population Hoechst High Intensity Objects (%),[4],11%
same,Population Membrane Permeable-Phenotype (%),[4],1%
same,Population Mitochondria Different-Phenotype (%),[4],69%
same,Population Mitotic Cells (%),[4],33%
same,Population Normal (%),[4],88%
same,Population Pyknosed Nuclei (%),[4],24%
same,Population Tubulin-Different-Phenotype (%),[4],41%
same,Total Cell Count,[4],259
same,Population Apoptotic (%),[5],25%
same,Population Fragmented Nuclei (%),[5],6%
same,Population Healthy Nuclei (%),[5],82%
same,Population Hoechst High Intensity Objects (%),[5],5%
same,Population Membrane Permeable-Phenotype (%),[5],1%
same,Population Mitochondria Different-Phenotype (%),[5],20%
same,Population Mitotic Cells (%),[5],74%
same,Population Normal (%),[5],94%
same,Population Pyknosed Nuclei (%),[5],11%
same,Population Tubulin-Different-Phenotype (%),[5],15%
same,Total Cell Count,[5],710
same,Population Apoptotic (%),[6],41%
same,Population Fragmented Nuclei (%),[6],11%
same,Population Healthy Nuclei (%),[6],79%
same,Population Hoechst High Intensity Objects (%),[6],3%
same,Population Membrane Permeable-Phenotype (%),[6],0%
same,Population Mitochondria Different-Phenotype (%),[6],30%
same,Population Mitotic Cells (%),[6],58%
same,Population Normal (%),[6],96%
same,Population Pyknosed Nuclei (%),[6],9%
same,Population Tubulin-Different-Phenotype (%),[6],12%
same,Total Cell Count,[6],447
same,Population Apoptotic (%),[7],47%
same,Population Fragmented Nuclei (%),[7],9%
same,Population Healthy Nuclei (%),[7],77%
same,Population Hoechst High Intensity Objects (%),[7],6%
same,Population Membrane Permeable-Phenotype (%),[7],1%
same,Population Mitochondria Different-Phenotype (%),[7],47%
same,Population Mitotic Cells (%),[7],52%
same,Population Normal (%),[7],93%
same,Population Pyknosed Nuclei (%),[7],13%
same,Population Tubulin-Different-Phenotype (%),[7],44%
same,Total Cell Count,[7],414
same,Population Apoptotic (%),[8],65%
same,Population Fragmented Nuclei (%),[8],8%
same,Population Healthy Nuclei (%),[8],79%
same,Population Hoechst High Intensity Objects (%),[8],5%
same,Population Membrane Permeable-Phenotype (%),[8],2%
same,Population Mitochondria Different-Phenotype (%),[8],50%
same,Population Mitotic Cells (%),[8],34%
same,Population Normal (%),[8],94%
same,Population Pyknosed Nuclei (%),[8],11%
same,Population Tubulin-Different-Phenotype (%),[8],35%
same,Total Cell Count,[8],322
same,Population Apoptotic (%),[9],17%
same,Population Fragmented Nuclei (%),[9],14%
same,Population Healthy Nuclei (%),[9],80%
same,Population Hoechst High Intensity Objects (%),[9],2%
same,Population Membrane Permeable-Phenotype (%),[9],1%
same,Population Mitochondria Different-Phenotype (%),[9],12%
same,Population Mitotic Cells (%),[9],82%
same,Population Normal (%),[9],97%
same,Population Pyknosed Nuclei (%),[9],5%
same,Population Tubulin-Different-Phenotype (%),[9],11%
same,Total Cell Count,[9],1128
same,Population Apoptotic (%),[10],23%
same,Population Fragmented Nuclei (%),[10],11%
same,Population Healthy Nuclei (%),[10],83%
same,Population Hoechst High Intensity Objects (%),[10],1%
same,Population Mitochondria Different-Phenotype (%),[10],17%
same,Population Mitotic Cells (%),[10],76%
same,Population Normal (%),[10],98%
same,Population Pyknosed Nuclei (%),[10],4%
same,Population Tubulin-Different-Phenotype (%),[10],9%
same,Total Cell Count,[10],746
same,Population Apoptotic (%),[11],34%
same,Population Fragmented Nuclei (%),[11],13%
same,Population Healthy Nuclei (%),[11],77%
same,Population Hoechst High Intensity Objects (%),[11],8%
same,Population Membrane Permeable-Phenotype (%),[11],1%
same,Population Mitochondria Different-Phenotype (%),[11],29%
same,Population Mitotic Cells (%),[11],65%
same,Population Normal (%),[11],91%
same,Population Pyknosed Nuclei (%),[11],8%
same,Population Tubulin-Different-Phenotype (%),[11],28%
same,Total Cell Count,[11],619
same,Population Apoptotic (%),[12],52%
same,Population Healthy Nuclei (%),[12],75%
same,Population Hoechst High Intensity Objects (%),[12],9%
same,Population Mitochondria Different-Phenotype (%),[12],38%
same,Population Mitotic Cells (%),[12],47%
same,Population Normal (%),[12],90%
same,Population Pyknosed Nuclei (%),[12],10%
same,Population Tubulin-Different-Phenotype (%),[12],30%
same,Total Cell Count,[12],424
CN1CCN2c3ncccc3Cc3ccccc3C2C1 (centres undefined) [MIRTAZAPINE],Population Apoptotic (%),[1],58%
same,Population Fragmented Nuclei (%),[1],4%
same,Population Healthy Nuclei (%),[1],88%
same,Population Hoechst High Intensity Objects (%),[1],5%
same,Population Membrane Permeable-Phenotype (%),[1],0%
same,Population Mitochondria Different-Phenotype (%),[1],41%
same,Population Mitotic Cells (%),[1],41%
same,Population Normal (%),[1],94%
same,Population Pyknosed Nuclei (%),[1],7%
same,Population Tubulin-Different-Phenotype (%),[1],22%
same,Total Cell Count,[1],402
same,Population Apoptotic (%),[2],51%
same,Population Fragmented Nuclei (%),[2],3%
same,Population Healthy Nuclei (%),[2],79%
same,Population Hoechst High Intensity Objects (%),[2],7%
same,Population Mitochondria Different-Phenotype (%),[2],68%
same,Population Mitotic Cells (%),[2],48%
same,Population Normal (%),[2],92%
same,Population Pyknosed Nuclei (%),[2],17%
same,Population Tubulin-Different-Phenotype (%),[2],21%
same,Total Cell Count,[2],329
same,Population Apoptotic (%),[3],45%
same,Population Fragmented Nuclei (%),[3],9%
same,Population Healthy Nuclei (%),[3],75%
same,Population Hoechst High Intensity Objects (%),[3],6%
same,Population Membrane Permeable-Phenotype (%),[3],0%
same,Population Mitochondria Different-Phenotype (%),[3],49%
same,Population Mitotic Cells (%),[3],54%
same,Population Normal (%),[3],93%
same,Population Pyknosed Nuclei (%),[3],15%
same,Population Tubulin-Different-Phenotype (%),[3],43%
same,Total Cell Count,[3],228
same,Population Apoptotic (%),[4],47%
same,Population Fragmented Nuclei (%),[4],5%
same,Population Healthy Nuclei (%),[4],79%
same,Population Membrane Permeable-Phenotype (%),[4],1%
same,Population Mitochondria Different-Phenotype (%),[4],64%
same,Population Mitotic Cells (%),[4],52%
same,Population Tubulin-Different-Phenotype (%),[4],36%
same,Total Cell Count,[4],240
same,Population Apoptotic (%),[5],33%
same,Population Fragmented Nuclei (%),[5],9%
same,Population Healthy Nuclei (%),[5],80%
same,Population Hoechst High Intensity Objects (%),[5],3%
same,Population Membrane Permeable-Phenotype (%),[5],0%
same,Population Mitochondria Different-Phenotype (%),[5],35%
same,Population Mitotic Cells (%),[5],66%
same,Population Normal (%),[5],97%
same,Population Pyknosed Nuclei (%),[5],10%
same,Population Tubulin-Different-Phenotype (%),[5],18%
same,Total Cell Count,[5],601
same,Population Apoptotic (%),[6],42%
same,Population Fragmented Nuclei (%),[6],6%
same,Population Healthy Nuclei (%),[6],79%
same,Population Hoechst High Intensity Objects (%),[6],6%
same,Population Mitochondria Different-Phenotype (%),[6],47%
same,Population Mitotic Cells (%),[6],57%
same,Population Normal (%),[6],93%
same,Population Pyknosed Nuclei (%),[6],14%
same,Population Tubulin-Different-Phenotype (%),[6],17%
same,Total Cell Count,[6],373
same,Population Apoptotic (%),[7],44%
same,Population Fragmented Nuclei (%),[7],9%
same,Population Healthy Nuclei (%),[7],78%
same,Population Hoechst High Intensity Objects (%),[7],3%
same,Population Membrane Permeable-Phenotype (%),[7],0%
same,Population Mitochondria Different-Phenotype (%),[7],40%
same,Population Mitotic Cells (%),[7],55%
same,Population Normal (%),[7],96%
same,Population Pyknosed Nuclei (%),[7],12%
same,Population Tubulin-Different-Phenotype (%),[7],28%
same,Total Cell Count,[7],274
same,Population Apoptotic (%),[8],32%
same,Population Fragmented Nuclei (%),[8],5%
same,Population Healthy Nuclei (%),[8],80%
same,Population Hoechst High Intensity Objects (%),[8],5%
same,Population Mitochondria Different-Phenotype (%),[8],44%
same,Population Mitotic Cells (%),[8],67%
same,Population Normal (%),[8],94%
same,Population Pyknosed Nuclei (%),[8],13%
same,Population Tubulin-Different-Phenotype (%),[8],18%
same,Total Cell Count,[8],314
same,Population Apoptotic (%),[9],23%
same,Population Fragmented Nuclei (%),[9],11%
same,Population Healthy Nuclei (%),[9],82%
same,Population Hoechst High Intensity Objects (%),[9],2%
same,Population Membrane Permeable-Phenotype (%),[9],1%
same,Population Mitochondria Different-Phenotype (%),[9],19%
same,Population Mitotic Cells (%),[9],76%
same,Population Normal (%),[9],97%
same,Population Pyknosed Nuclei (%),[9],6%
same,Population Tubulin-Different-Phenotype (%),[9],13%
same,Total Cell Count,[9],885
same,Population Apoptotic (%),[10],44%
same,Population Fragmented Nuclei (%),[10],13%
same,Population Healthy Nuclei (%),[10],80%
same,Population Hoechst High Intensity Objects (%),[10],3%
same,Population Membrane Permeable-Phenotype (%),[10],0%
same,Population Mitochondria Different-Phenotype (%),[10],21%
same,Population Mitotic Cells (%),[10],55%
same,Population Normal (%),[10],96%
same,Population Tubulin-Different-Phenotype (%),[10],9%
same,Total Cell Count,[10],562
same,Population Apoptotic (%),[11],31%
same,Population Fragmented Nuclei (%),[11],14%
same,Population Healthy Nuclei (%),[11],74%
same,Population Hoechst High Intensity Objects (%),[11],2%
same,Population Membrane Permeable-Phenotype (%),[11],0%
same,Population Mitochondria Different-Phenotype (%),[11],36%
same,Population Mitotic Cells (%),[11],68%
same,Population Normal (%),[11],97%
same,Population Pyknosed Nuclei (%),[11],10%
same,Population Tubulin-Different-Phenotype (%),[11],20%
same,Total Cell Count,[11],390
same,Population Apoptotic (%),[12],30%
same,Population Fragmented Nuclei (%),[12],11%
same,Population Healthy Nuclei (%),[12],81%
same,Population Hoechst High Intensity Objects (%),[12],3%
same,Population Mitochondria Different-Phenotype (%),[12],30%
same,Population Mitotic Cells (%),[12],69%
same,Population Normal (%),[12],96%
same,Population Pyknosed Nuclei (%),[12],7%
same,Population Tubulin-Different-Phenotype (%),[12],12%
same,Total Cell Count,[12],521

# — ChEMBL document CHEMBL5058577, “EUbOPEN Chemogenomics Library 2 (Multiplex)” (2022)
